Reference: paper PMC11094421 (Clinical Cancer Research, 2024)

Experiments:
[1] = test system: ATM^mut non–small cell lung cancer (NSCLC) xenograft model; conditions: monotherapy; Supplementary Fig. S1; cited from earlier work
circulating tumor DNA = test: Molecular response in plasma ctDNA; type: in vivo, human
[2] = Treatment-emergent adverse events, first-in-human dose-escalation study; type: in vivo
Procedure, shortened: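 Safety set comprised all patients given ≥1 dose (N = 55; 5–270 mg, QD or BID schedules). TEAEs were counted from the first dose until 30 days after the last. Baseline was the last value before the first dose.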

[3] = test system: patients with advanced solid tumors; test: Objective response according to RECIST v1.1; type: in vivo, human
Procedure, shortened: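 Investigator-assessed objective response per RECIST v1.1, based on change in the sum of longest diameters of target lesions. Patients received the test compound once or twice daily on continuous or intermittent schedules.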

[4] = lartesertib, niraparib, cisplatin, gemcitabine, irinotecan; preclinical; cited from earlier work
[5] = test system: xenograft models of BRCA^mut high-grade serous ovarian cancer; conditions: monotherapy and combination with niraparib; cited from earlier work
[6] = test system: ARID1A^mut gastric cancer xenograft model; conditions: monotherapy; Supplementary Fig. S1; cited from earlier work
[7] = Dose-limiting toxicities, MTD and RDE; type: in vivo, human
Procedure, shortened: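 Patients with metastatic or locally advanced unresectable solid tumors received test compound alone, fasting, QD from 5 mg upward, plus 2 weeks on/1 week off and 150 mg BID 4 days on/3 days off schedules. The DLT window was 21 days with a 30% target DLT rate. A Bayesian 2-parameter logistic model with overdose control and a schedule covariate gave posterior DLT probabilities (mean, percentiles). Analysis set N = 52.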

[8] = Noncompartmental PK of tuvusertib in plasma; type: in vivo, human
immune cell subsets = test: Immunophenotyping of whole blood by flow cytometry; type: in vivo, human; conditions: doses ≥130 mg, on-treatment period; full recovery during treatment breaks

Cn1cncc1-c1c(F)cncc1NC(=O)c1c(N)nn2cc(F)cnc12 [Tuvusertib]
antitumor activity [1]: antitumor activity as monotherapy | Complete MRs for any mutations (circulating tumor DNA; ARID1A): 2/8 | Complete MRs for any mutations (circulating tumor DNA; ATRX): 2/5 | Complete MRs for any mutations (circulating tumor DNA; BRCA1/2): 2/11 | Complete MRs for any mutations (circulating tumor DNA; DAXX): 2/3 | MRs by tumor type (circulating tumor DNA; breast cancer, 1/3): 33% | MRs by tumor type (circulating tumor DNA; other tumor types, 4/21): 19% | MRs by tumor type (circulating tumor DNA; ovarian cancer, 5/10): 50% | MRs observed (patients) (circulating tumor DNA; patients treated with more than 130 mg QD, 14/37): 38% | patients showing a reduction in sum of tumor diameter (circulating tumor DNA; patients with MRs, 7/14): 50% | patients showing a reduction in sum of tumor diameter (circulating tumor DNA; patients without MRs, 8/33): 24% | MRs observed (patients) (circulating tumor DNA; the 10 patients who received lower doses): none | Anemia TEAE ([2]; Any grade, all doses, N = 55): 39 (71) n (%) | Constipation TEAE ([2]; Any grade, all doses, N = 55): 13 (24) n (%) | Fatigue TEAE ([2]; Any grade, all doses, N = 55): 22 (40.0) n (%) | Nausea TEAE ([2]; Any grade, all doses, N = 55): 34 (62) n (%) | Vomiting TEAE ([2]; Any grade, all doses, N = 55): 21 (38) n (%) | Anemia TEAE ([2]; Grade ≥3, all doses, N = 55): 20 (36) n (%) | Constipation TEAE ([2]; Grade ≥3, all doses, N = 55): 0 n (%) | Fatigue TEAE ([2]; Grade ≥3, all doses, N = 55): 1 (2) n (%) | Nausea TEAE ([2]; Grade ≥3, all doses, N = 55): 0 n (%) | Vomiting TEAE ([2]; Grade ≥3, all doses, N = 55): 3 (6) n (%) | treatment-related AE anemia ([2]; across all dose levels): 67% | treatment-related AE fatigue ([2]; across all dose levels): 38% | treatment-related AE vomiting ([2]; across all dose levels): 33% | TEAEs assessed as related to tuvusertib ([2]; all doses): 87% | abnormal ECG readings, vital signs, high-grade laboratory abnormalities ([2]; all doses): No clinically significant abnormal ECG readings, vital signs or high-grade laboratory abnormalities were observed | patients who experienced at least one TEAE ([2]; all doses): 95% | Any grade ≥3 TEAE ([2]; all doses, N = 55): 26 (47) n (%) | Any serious TEAE ([2]; all doses, N = 55): 15 (27) n (%) | Grade ≥3 TEAE related to tuvusertib ([2]; all doses, N = 55): 19 (35) n (%) | Serious TEAE related to tuvusertib ([2]; all doses, N = 55): 3 (6) n (%) | TEAE leading to permanent tuvusertib discontinuation ([2]; all doses, N = 55): 3 (6) n (%) | TEAE leading to temporary tuvusertib discontinuation ([2]; all doses, N = 55): 26 (47) n (%) | TEAEs related to tuvusertib ([2]; all doses, N = 55): 48 (87) n (%) | Any TEAE ([2]; all doses, N = 55, safety analysis set): 52 (95) n (%) | constipation TEAE of any grade ([2]; at the MTD (n = 11)): 36% | nausea TEAE of any grade ([2]; at the MTD (n = 11)): 55% | vomiting TEAE of any grade ([2]; at the MTD (n = 11)): 36% | grade ≥3 TEAE anemia ([2]; at the RDE): none seen | nausea TEAE of any grade ([2]; at the RDE (n = 7)): 71% | anemia TEAE of any grade ([2]; overall): 71% | fatigue TEAE of any grade ([2]; overall): 40% | grade ≥3 TEAE lymphocyte count decreased ([2]; overall): 7% | grade ≥3 TEAE neutrophil count decreased ([2]; overall): 7% | nausea TEAE of any grade ([2]; overall): 62% | grade ≥3 TEAE anemia ([2]; overall, majority at doses ≥ MTD): 36% | Grade ≥4 platelet count decreased ([2]; reported at dose levels exceeding the MTD): 4% | patients with stable disease (RECIST v1.1) ([3]; 15 patients, all doses): 27% | duration of disease stabilization ([3]; patient with unconfirmed partial response, 150 mg BID 4 days on/3 days off): 9 months | synergy with other DDR-targeting treatments and DNA-damaging agents [4]: pronounced synergy | antitumor activity [5]: antitumor activity as monotherapy and in combination with the PARP inhibitor niraparib | antitumor activity [6]: antitumor activity as monotherapy | DLT anemia requiring blood transfusion ([7]; 130 mg QD): 1/8 | DLT anemia requiring blood transfusion ([7]; 150 mg BID 4 days on/3 days off): 3/4 | DLT anemia requiring blood transfusion ([7]; 180 mg QD): 3/10 | median estimated DLT probability ([7]; 180 mg QD continuously): 23% | upper boundary of the one-sided 95% credible interval of DLT probability ([7]; 180 mg QD continuously): 37% | DLT anemia requiring blood transfusion ([7]; 220 mg QD 2 weeks on/1 week off): 2/6 | DLT anemia requiring blood transfusion ([7]; 270 mg QD): 1/4 | DLT upper gastrointestinal hemorrhage and decreased platelet counts (one each) ([7]; 270 mg QD): 2/4 | patients who experienced DLTs ([7]; as assessed by the SMC, observation period 21 days): Eleven | median estimated DLT probability ([7]; intermittent 2 weeks on/1 week off schedule, no MTD formally established): < 20% | DLTs that were events of anemia requiring blood transfusion ([7]; of eleven patients with DLTs): 10 | dose proportionality of exposure ([8]; 5 to 270 mg): approximately dose proportional up to 180 mg QD and slightly more than proportional at higher doses | PK steady-state conditions achieved ([8]; cycle 1): ≤ 8 days | half-life ([8]; human, plasma, oral): 72 to 336 min | Tmax ([8]; human, plasma, po): 0.5 to 3.5 h | monocytes and NK cell subsets (immune cell subsets): Transient decreases
